IDH1 mut inh: blocks human IDH1 R132H reductase activity; O75874; diaphorase/resazurin fluorescence, 60 min; inhibition, % at 10 µM; 0.18% of 70,000 active; AID 624101; in the data active = inhibition above about 34%; inconclusive = no clear call, values can overlap the other calls; inactive = below about 11%
Target sequence (O75874 whole entry R132H): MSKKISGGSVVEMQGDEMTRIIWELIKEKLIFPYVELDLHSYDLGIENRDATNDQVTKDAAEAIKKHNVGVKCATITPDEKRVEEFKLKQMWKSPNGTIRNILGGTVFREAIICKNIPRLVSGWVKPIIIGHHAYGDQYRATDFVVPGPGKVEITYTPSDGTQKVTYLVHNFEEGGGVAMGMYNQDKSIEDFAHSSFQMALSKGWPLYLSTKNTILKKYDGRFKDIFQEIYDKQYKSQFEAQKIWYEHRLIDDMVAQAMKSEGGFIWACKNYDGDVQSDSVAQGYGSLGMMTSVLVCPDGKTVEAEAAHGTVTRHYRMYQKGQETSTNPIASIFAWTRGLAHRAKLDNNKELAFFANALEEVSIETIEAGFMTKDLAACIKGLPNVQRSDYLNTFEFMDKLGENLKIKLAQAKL
Pf Dd2 inh: inhibitors of Plasmodium falciparum Dd2 growth. 2.3% of 94,000 active. P. falciparum Dd2 growth, SYBR Green, 72 h; active compounds read low. activity change, % at 10 µM; in the data active = activity change below about -80%; inconclusive = no clear call, values can overlap the other calls
KDM4C inh: KDM4C (human) demethylase inhibition; Q9H3R0; GST-KDM4C 2-372, H3K9me3 peptide, LANCE TR-FRET; inhibition, % at 12.5 µM; 0.15% of 96,000 active; AID 720574;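 active = mean replicate inhibition above about 25%, with at least 55% of replicates also reaching it, limit read from the data, passing the limit was not always enough; inconclusive = only one of those two conditions met; inactive = neither condition met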
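Material: N-terminal GST-fused human GASC-1 (KDM4C) fragment, residues 2-372. Input: 10 nM enzyme. Incubation: enzyme reaction 30 min, then detection 60 min, both room temperature. Doses: one test concentration per compound. Read-out basis: inhibition from TR-FRET ratio decrease. Detection: LANCE TR-FRET, excitation 340 nm, emissions 618 and 671 nm.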
Numbers stand for hits; n = inactive; u = inconclusive; x = no result given. Shown is part of a subset that was picked to be rich in hits.

SMILES	IDH1 mut inh	Pf Dd2 inh	KDM4C inh
Cc1ccc(S(=O)(=O)N(C)C[C@H]2OCCCC[C@H](C)Oc3ccc(NC(=O)Nc4ccccc4)cc3C(=O)N([C@@H](C)CO)C[C@H]2C)cc1	n	-91.0	n
Cc1ccc(S(=O)(=O)N(C)C[C@H]2OCCCC[C@H](C)Oc3ccc(NC(=O)Nc4ccccc4)cc3C(=O)N([C@H](C)CO)C[C@@H]2C)cc1	x	n	n
C[C@@H]1CCCCO[C@H](CN(C)C(=O)C2CCCCC2)[C@@H](C)CN([C@@H](C)CO)C(=O)c2cc(NC(=O)c3ccccc3)ccc2O1	n	-84.8	n
C[C@H]1CN([C@@H](C)CO)C(=O)c2cccc(NS(=O)(=O)c3ccccc3)c2O[C@H]1CN(C)Cc1ccc(C(=O)Nc2ccccc2N)cc1	n	-88	n
CCC(=O)Nc1ccc2c(c1)OC[C@H](C)N(Cc1ccccn1)C[C@H](C)[C@H](OC)CN(C)C2=O	n	-84	n
C[C@@H]1CCCCO[C@@H](CN(C)C(=O)Nc2ccc(C(F)(F)F)cc2)[C@H](C)CN([C@@H](C)CO)C(=O)c2cc(NC(=O)Nc3ccc(C(F)(F)F)cc3)ccc2O1	n	n	n
C[C@H](O)C#Cc1cnc2c(c1)C(=O)N([C@H](C)CO)C[C@@H](C)[C@@H](CN(C)C(=O)c1ccccc1)O2	n	n	n
CC(=O)N(C)C[C@@H]1Oc2cc(C#Cc3ccccc3F)ccc2S(=O)(=O)N([C@H](C)CO)C[C@@H]1C	n	n	n
Cc1ccc(S(=O)(=O)N(C)C[C@@H]2OCCCC[C@H](C)Oc3ccc(NC(=O)C4CCCCC4)cc3C(=O)N([C@H](C)CO)C[C@@H]2C)cc1	n	n	n
COc1ccccc1S(=O)(=O)N[C@H]1CC[C@H](CCNC(=O)C2CCCC2)O[C@H]1CO	u	n	50.1
C[C@@H]1CCCCO[C@H](CN(C)S(=O)(=O)c2ccccc2)[C@H](C)CN([C@@H](C)CO)C(=O)c2cc(NC(=O)C3CCCCC3)ccc2O1	x	n	n
Cc1nc(-c2ccccc2)sc1C(=O)C1C(=O)C(=O)N(CCN2CCOCC2)C1c1cccs1 (stereo not given)	n	x	x
Cc1ccc(-c2ccc3c(c2)O[C@@H](CN(C)Cc2ccncc2)[C@H](C)CN([C@H](C)CO)S3(=O)=O)cc1	n	-83.9	n
C[C@@H]1CN([C@H](C)CO)C(=O)c2cccc(NS(=O)(=O)c3ccccc3)c2O[C@@H]1CN(C)Cc1ccc(C(=O)Nc2ccccc2N)cc1	x	-85	n
C[C@@H]1CN([C@@H](C)CO)C(=O)c2cc(NC(=O)Nc3ccccc3)ccc2O[C@@H](C)CCCCO[C@H]1CN(C)C(=O)Nc1cccc2ccccc12	x	n	n
CC(C)NC(=O)N[C@H]1C=C[C@@H](CC(=O)NCc2ccc(Oc3ccccc3)cc2)O[C@H]1CO	n	n	n
C[C@@H]1CN([C@H](C)CO)C(=O)c2cc(NS(=O)(=O)c3ccc(Cl)cc3)ccc2O[C@@H]1CN(C)S(=O)(=O)c1ccc(F)cc1	n	n	n
Cc1ccc(-c2ccc3c(c2)O[C@H](CN(C)Cc2cccnc2)[C@@H](C)CN([C@H](C)CO)S3(=O)=O)cc1	n	u	n
COc1ccc(OC)c(C2C(C(=O)c3ccco3)C(=O)C(=O)N2CCN2CCOCC2)c1 (stereo not given)	n	x	x
CCCNC(=O)Nc1ccc2c(c1)C(=O)N(C)C[C@@H](OC)[C@@H](C)CN(CCC(F)(F)F)[C@H](C)CO2	n	x	n
O=C(N[C@@H]1CC[C@H](CCNC(=O)c2ccccc2F)O[C@H]1CO)c1ccc2c(c1)OCO2	n	n	n
CO[C@@H]1CN(C)C(=O)c2cc(NC(=O)Nc3ccccc3)ccc2OC[C@H](C)N(C(=O)CN(C)C)C[C@@H]1C	n	n	n
CC(C)=CCc1c(O)c(CC=C(C)C)c2c(c1O)C(=O)CC(c1ccccc1)O2 (stereo not given)	n	x	x
C[C@@H]1CN([C@@H](C)CO)S(=O)(=O)c2ccc(-c3ccncc3)cc2O[C@@H]1CN(C)Cc1cccnc1	x	n	x
COc1ccc(S(=O)(=O)N(C)C[C@@H]2Oc3ccc(NC(=O)C4CC4)cc3CC(=O)N([C@H](C)CO)C[C@H]2C)cc1	n	n	n
SMILES	IDH1 mut inh	Pf Dd2 inh	KDM4C inh
O=C(Nc1ccc(-c2ccccc2)cc1)[C@@H]1[C@@H](CO)[C@@H]2Cn3c(cccc3=O)[C@@H]2N1CC1CCCCC1	x	-82	n
O=C(NC[C@H]1[C@@H](c2ccccc2)[C@H](CO)N1C(=O)C1CCC1)NC1CCCC1	x	n	n
O=C([C@@H]1[C@@H](CO)[C@@H]2Cn3c(cccc3=O)[C@H]1N2CCC(F)(F)F)N1CCCCC1	x	n	n
COc1ccc2c3c([nH]c2c1)[C@@H](CO)N(Cc1cccc(Cl)c1)CC31CCN(C(C)=O)CC1	x	-88.4	n
C[C@@H]1CN([C@@H](C)CO)C(=O)Cc2cc(NS(=O)(=O)c3ccc(Cl)cc3)ccc2O[C@H]1CN(C)S(=O)(=O)c1ccc(Cl)cc1	n	-85.4	n
O=C(Nc1ccc(-c2ccccc2)cc1)[C@H]1[C@H](CO)[C@H]2Cn3c(cccc3=O)[C@H]2N1CC1CCOCC1	x	n	n
C[C@@H]1CN([C@@H](C)CO)C(=O)c2cc(NC(=O)Nc3ccc(C(F)(F)F)cc3)ccc2O[C@@H]1CN(C)Cc1ccc2c(c1)OCO2	x	n	n
C[C@H](CO)N1C[C@H](C)[C@H](CN(C)Cc2ccc(Cl)c(Cl)c2)OCCCC[C@H](C)Oc2ccc(NC(=O)c3ccccc3)cc2C1=O	x	n	n
C[C@@H]1CN([C@@H](C)CO)S(=O)(=O)c2ccc(C3=CCCCC3)cc2O[C@@H]1CN(C)C(=O)Cc1ccncc1	x	n	n
CCCN1[C@H](C(=O)N[C@@H](C)c2ccccc2)[C@@H](CO)[C@@H]2Cn3c(cccc3=O)[C@@H]21	x	n	38
CO[C@@H]1CN(C)C(=O)c2ccc(NC(=O)Nc3cccc(F)c3)cc2OC[C@H](C)NC[C@H]1C	n	-82	n
C[C@@H]1CCCCO[C@H](CN(C)Cc2ccncc2)[C@@H](C)CN([C@@H](C)CO)C(=O)c2cc(NC(=O)C3CCCCC3)ccc2O1	n	-84.9	n
C[C@@H]1CN([C@@H](C)CO)S(=O)(=O)c2ccc(C#CC3CCCC3)cc2O[C@@H]1CN(C)C(=O)Cc1ccncc1	n	n	n
COc1cccc(S(=O)(=O)N2C[C@@H]3N[C@H](C2)C3c2ccc(-c3ccccc3OC)cc2)c1 (stereo not given in full)	x	n	n
N#C[C@@H]1[C@H](c2ccccc2C2=CCCC2)[C@H](CO)N1C(=O)NC1CCCC1	x	n	n
Cc1noc(C)c1S(=O)(=O)N(C)C[C@H]1Oc2ccc(NS(=O)(=O)c3ccccc3)cc2CC(=O)N([C@@H](C)CO)C[C@@H]1C	n	n	n
C[C@@H]1CCCCO[C@H](CN(C)S(=O)(=O)c2ccccc2)[C@@H](C)CN([C@@H](C)CO)C(=O)c2cc(NC(=O)C3CCCCC3)ccc2O1	x	-80.4	n
C/C=C/c1ccc2c(c1)O[C@H](CN(C)Cc1ccncc1)[C@@H](C)CN([C@H](C)CO)S2(=O)=O	42	n	n
COCC#Cc1ccc(CC[C@H]2O[C@H]3CC[C@H](CO)O[C@H]3C[C@@H]2n2cc(C3CC3)nn2)cc1	x	-87	x
C[C@H]1CN([C@@H](C)CO)S(=O)(=O)c2ccc(-c3ccncc3)cc2O[C@@H]1CN(C)Cc1ccc(Oc2ccccc2)cc1	n	n	n
